The text below walks through data of ChEMBL document CHEMBL1255220, “Synthesis and antitumor effect in vitro and in vivo of substituted 1,3-dihydroindole-2-ones” (J Med Chem, 2010).

Activity calls are given as the source filed them. The calls are words filed in the database; no cut-off is given here. A value given as a limit tells only on which side of the number the result lay.

One series deals with MCF7. The experiment in a line: Cytotoxicity against human MCF7 cells after 72 hrs by WST-1 assay. In kind it is functional, cell-based. The gist of the method: (§1)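 Cells seeded at 3×10³/well; next day serially diluted compound added in triplicate; 72 h at 37 °C, 5% CO₂. Viable cells measured with WST-1 reagent (1 h), absorbance 450 nm minus 690 nm reference. IC50 is mean ± SD of at least two experiments run in triplicate. MCF-7 grown in DMEM, PC3 in RPMI, each with 10% serum.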

The test system of series [1] is PC-3. The experiment in a line: Cytotoxicity against human PC3 cells after 72 hrs by WST-1 assay. In kind it is functional, cell-based. The gist of the method: as §1
The test system of series [2] is PC-3. The experiment in a line: Antitumor activity against human PC3 cells xenografted in sc dosed NMRI mouse assessed as tumor regression dose. Format: functional. The gist of the method: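 1e7 PC3 cells (grown in RPMI + 10% FBS) in PBS/Matrigel 1:1 injected sc into female NMRI nude mice or female NIH-RNU nude rats. Compound dosed iv three times per week. Tumour regression dose recorded. Rat effective doses were estimated from mouse xenografts using a 0.5 mouse-to-rat conversion factor.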

For series [3], the system named is PC-3. The experiment in a line: Antitumor activity against human PC3 cells xenografted in sc dosed rat assessed as tumor regression dose. Format: functional.
The nature of series [4]: Therapeutic index, ratio of MTD in rat to ED50 for antitumor activity against human PC3 cells xenografted in rat. Format: cell-based, PC-3. As to conditions: in vivo, read-out: TI. The gist of the method:
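PC3 human prostate cancer cells (1e7, grown in RPMI + 10% FBS, suspended in PBS + Matrigel) were implanted sc in female nude rats (NIHRNU-M) or nude mice (NMRI/nude), with iv dosing 3×/week. Rat MTD came from a single iv dose. Effective rat doses were estimated from mouse xenografts using a mouse-to-rat conversion factor of 0.5. Index = rat toxic dose / rat effective dose.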

Series [5] can be described thus: Toxicity in iv dosed rat assessed as maximum tolerated dose. Particulars: in vivo.
The target of series [6] is Eukaryotic translation initiation factor 2 subunit 1 (Homo sapiens) (UniProt P05198). The experiment in a line: Inhibition of eIF2alpha autophosphorylation in human A2780 cells. Format: cell-based. The gist of the method:
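MCF-7 (DMEM) and A2780 (RPMI 1640) cells, together with sublines made resistant by culture in rising concentrations of the parent oxindole, were treated with compound for 4 and 24 h respectively. Lysates (20 μg protein) separated by SDS-PAGE and blotted onto nitrocellulose. Phospho-eIF2α read by western blot: milk block, primary antibody overnight at 4 °C, HRP secondary antibody.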

Series [7] has the same target. The experiment in a line: Induction of eIF2alpha phosphorylation in human MCF7 cells.
A short description of series [8]: AUC in mouse at 5 mg/kg, iv. Particulars: plasma. Also on record: dose 5 mg/kg, route intravenous. Format: ADME, organism-based. In outline: (§2)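 Compound given as single iv dose to mice or rats. Plasma samples prepared by protein precipitation with acetonitrile containing 1 μg/mL internal standard (3:1 v/v). Analysed by UPLC-MS/MS on a C18 reversed-phase column at 40 °C with an acetonitrile–0.05% formic acid gradient. Half-life and AUC (h ng/mL) derived from the plasma levels.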

Series [9] can be described thus: Half life in mouse at 5 mg/kg, iv. Format: ADME, organism-based. Also on record: dose 5 mg/kg, route intravenous. As to conditions: in vivo. In outline: as §2
Series [10] is described as follows: Half life in rat at 2.5 mg/kg, iv. In kind it is ADME, organism-based. Also on record: dose 2.5 mg/kg, route intravenous. Particulars: in vivo. In outline: as §2
Series [11] in a line: AUC in rat at 2.5 mg/kg, iv. In kind it is ADME, organism-based. Further details: dose 2.5 mg/kg, route intravenous. As to conditions: plasma. The gist of the method:
as §2

The nature of series [12]: Half life in rat at 5 mg/kg, iv. Particulars: in vivo. Format: ADME, organism-based. Further details: dose 5 mg/kg, route intravenous. The gist of the method: as §2
A short description of series [13]: AUC in rat at 5 mg/kg, iv. Format: ADME, organism-based. Also on record: dose 5 mg/kg, route intravenous. As to conditions: plasma. In outline:
as §2

Chain of Eukaryotic translation initiation factor 2 subunit 1 (Homo sapiens) (P05198 whole entry): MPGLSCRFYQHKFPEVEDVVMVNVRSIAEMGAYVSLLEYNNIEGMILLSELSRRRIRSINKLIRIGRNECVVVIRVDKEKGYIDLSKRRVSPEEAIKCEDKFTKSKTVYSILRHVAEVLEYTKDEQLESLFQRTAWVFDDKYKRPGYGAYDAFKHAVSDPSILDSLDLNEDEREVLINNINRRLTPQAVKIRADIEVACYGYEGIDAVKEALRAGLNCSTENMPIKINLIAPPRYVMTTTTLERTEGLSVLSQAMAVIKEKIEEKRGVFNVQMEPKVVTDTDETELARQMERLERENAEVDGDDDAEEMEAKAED

In the case of `COc1ccc2c(c1C)NC(=O)[C@]2(c1ccc(O)cc1)C1CCCCCC1`, the IC50 in the series on MCF7 (Homo sapiens, MCF7, 72 h) came out at 0.48 nM; with PC-3 [1] (Homo sapiens, PC-3, 72 h), 2 nM.

Turning to `COc1ccc2c(c1C)NC(=O)[C@@]2(c1ccc(O)cc1)C1CCCCCC1`, the IC50 in the series with MCF7 (Homo sapiens, MCF7, 72 h) is above 1000 nM; in the series on PC-3 [1] (Homo sapiens, PC-3, 72 h), above 1000 nM.

Take `O=C1Nc2c(C(F)(F)F)cccc2C1(c1ccc(O)cc1)C1CCCCCC1` (racemic): the IC50 in the series on MCF7 (Homo sapiens, MCF7, 72 h) was found to be 9.7 nM; in the series with PC-3 [1] (Homo sapiens, PC-3, 72 h) it was 91 nM. The values for the Activity in the series with PC-3 [2] and with PC-3 [3] were 20 mg/kg and above 20 mg/kg, respectively. In addition, the selectivity ratio in series [4] was 4. Moreover, the MTD in series [5] stood at 40 mg/kg.

With `O=C1Nc2c(C(F)(F)F)cccc2C1(c1ccc(O)cc1)n1ccnc1` (racemic), the IC50 was above 1000 nM in the series with MCF7 (Homo sapiens, MCF7, 72 h) and above 1000 nM in the series with PC-3 [1] (Homo sapiens, PC-3, 72 h). For the same compound, the inhibition entry in series [6] is “inactive”. Also, the induction result in [7] is “inactive”.

On to `Cc1cc(C)c2c(c1)C(c1ccc(O)cc1)(c1ccc(F)cc1)C(=O)N2` (racemic), for which the IC50 in the series on MCF7 (Homo sapiens, MCF7, 72 h) stood at 40 nM; in the series with PC-3 [1] (Homo sapiens, PC-3, 72 h), 209 nM.

For `Cc1cc(C)c2c(c1)C(c1ccc(O)cc1)(C1CCCCCC1)C(=O)N2` (racemic), the IC50 in the series on MCF7 (Homo sapiens, MCF7, 72 h) is above 1000 nM; in the series on PC-3 [1] (Homo sapiens, PC-3, 72 h), above 1000 nM.

For `Cc1cc(F)cc2c1NC(=O)C2(c1ccc(O)cc1)C1CCCCCC1` (racemic), the concentration for half-maximal inhibition (IC50) in the series with MCF7 (Homo sapiens, MCF7, 72 h) was above 1000 nM; with PC-3 [1] (Homo sapiens, PC-3, 72 h) it was above 1000 nM.

For the compound `Cc1ccc2c(c1C)NC(=O)C2(c1ccc(O)cc1)C1CCCCCC1` (racemic), the IC50 is 19 nM in the series on MCF7 (Homo sapiens, MCF7, 72 h) and above 1000 nM in the series with PC-3 [1] (Homo sapiens, PC-3, 72 h).

In the case of `Cc1c(F)ccc2c1NC(=O)C2(c1ccc(O)cc1)C1CCCCCC1` (racemic), the IC50 in the series on MCF7 (Homo sapiens, MCF7, 72 h) turned out to be 20 nM; in the series with PC-3 [1] (Homo sapiens, PC-3, 72 h) it was 30 nM.

On to `Cc1c(Cl)ccc2c1NC(=O)C2(c1ccc(O)cc1)C1CCCCCC1` (racemic), for which the IC50 was 51 nM in the series on MCF7 (Homo sapiens, MCF7, 72 h) and 150 nM with PC-3 [1] (Homo sapiens, PC-3, 72 h).

Turning to `Cc1ccc2c(c1Cl)NC(=O)C2(c1ccc(O)cc1)C1CCCCCC1` (racemic), the IC50 was 2.8 nM in the series on MCF7 (Homo sapiens, MCF7, 72 h) and 17 nM in the series on PC-3 [1] (Homo sapiens, PC-3, 72 h).

`COc1ccc2c(c1C)NC(=O)C2(c1ccc(O)cc1)C1CCCC1` (racemic): the concentration for half-maximal inhibition (IC50) was 1 nM in the series with MCF7 (Homo sapiens, MCF7, 72 h) and 111 nM in the series on PC-3 [1] (Homo sapiens, PC-3, 72 h).

`COc1ccc2c(c1C)NC(=O)C2(c1ccc(O)cc1)C1CCCCC1` (racemic): the concentration for half-maximal inhibition (IC50) worked out at 14 nM in the series with MCF7 (Homo sapiens, MCF7, 72 h) and 28 nM with PC-3 [1] (Homo sapiens, PC-3, 72 h).

As for `O=C1Nc2c(ccc(F)c2F)C1(c1ccccc1)c1ccc(O)cc1` (racemic), the IC50 in the series with MCF7 (Homo sapiens, MCF7, 72 h) was 7.1 nM; in the series with PC-3 [1] (Homo sapiens, PC-3, 72 h) it was 8.9 nM.

Take `O=C1Nc2c(ccc(F)c2F)C1(c1ccc(O)cc1)c1ccc(F)cc1` (racemic): the IC50 in the series on MCF7 (Homo sapiens, MCF7, 72 h) is 2.6 nM; with PC-3 [1] (Homo sapiens, PC-3, 72 h) it was 8.6 nM. For the same compound, the Activity in the series with PC-3 [2] was 2.5 mg/kg; with PC-3 [3], below 2.5 mg/kg. In addition, the selectivity ratio in series [4] came out at 2. The AUC stood at 1910 ng·h/mL in series [8] and 2530 ng·h/mL in series [11]. Moreover, the half-life in series [9] is 2.1 h; in [10], 0.8 h. Further, the MTD in series [5] turned out to be 2.5 mg/kg.

`COc1ccc(C2(c3ccc(O)cc3)C(=O)Nc3c2ccc(F)c3F)cc1` (racemic): the IC50 in the series with MCF7 (mcf7) is 6.3 nM; in the series with PC-3 [1] (pc-3), 2.2 nM.

As to `Cc1ccc(C2(c3ccc(O)cc3)C(=O)Nc3c2ccc(F)c3F)cc1` (racemic), the IC50 with MCF7 (Homo sapiens, MCF7, 72 h) was 1.7 nM; in the series on PC-3 [1] (Homo sapiens, PC-3, 72 h), 0.8 nM.

Consider `O=C1Nc2c(ccc(F)c2F)C1(c1ccc(O)cc1)C1CCCCC1` (racemic), for which the figures for the IC50 in the series on MCF7 (mcf7) and in the series with PC-3 [1] (pc-3) were 13 nM and 32 nM, respectively. For the same compound, the Activity with PC-3 [2] was 10 mg/kg; in the series on PC-3 [3], below 10 mg/kg. In series [4], the selectivity ratio was determined as 2. For the same compound, the figures for the exposure (AUC) in series [8] and in [13] were 3550 ng·h/mL and 1350 ng·h/mL, respectively. For the same compound, the half-life in series [9] is 1.6 h; in series [12], 1.1 h. In series [5], the MTD was 10 mg/kg.

As for `CCOc1ccc(C2(c3ccc(O)cc3)C(=O)Nc3c2ccc(F)c3F)cc1` (racemic), the IC50 with MCF7 (Homo sapiens, MCF7, 72 h) is 11 nM; in the series on PC-3 [1] (Homo sapiens, PC-3, 72 h), 24 nM.

Consider `CCCOc1ccc(C2(c3ccc(O)cc3)C(=O)Nc3c2ccc(F)c3F)cc1` (racemic), for which the IC50 in the series with MCF7 (Homo sapiens, MCF7, 72 h) was 356 nM; in the series on PC-3 [1] (Homo sapiens, PC-3, 72 h), above 1000 nM.
